Test [1] deals with A549. The test is described as follows: Induction of mitochondrial membrane disruption in human A549 cells assessed as cells with mitochondrial membrane potential loss at 4 nM after 48 hrs by JC1 staining based flow cytometry (reference value: 0.82%). The format is functional.
The next test relates to MDA-MB-231. The test is described as follows: Growth inhibition of human MDA-MB-231 cells after 48 hrs by MTT assay. The format is functional, cell-based. Particulars: MDA-MB-231, 48 h. Summed up:
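MTT assay: log-phase cells plated at 5 × 10³/well for 24 h, then exposed to a range of test concentrations for 48 h. MTT (5 mg/mL) added for 4 h, formazan dissolved in DMSO, absorbance read at 570 nm. IC50 is the concentration giving 50% growth inhibition, from dose-response curves; at least three independent experiments, mean ± SE.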

In test [2] the test system is A549. Description: Induction of apoptosis in human A549 cells assessed as necrotic cells at 4 nM after 24 hrs by Annexin V-FITC/propidium iodide staining based flow cytometry (reference value: 0.10%). The format is functional.
The test system of test [3] is A549. Description: Induction of apoptosis in human A549 cells assessed as live cells at 4 nM after 24 hrs by Annexin V-FITC/propidium iodide staining based flow cytometry (reference value: 98.84%). Format: functional.
Test [4] concerns A549. The test is described as follows: Induction of apoptosis in human A549 cells assessed as late apoptotic cells at 2 nM after 48 hrs by Annexin V-FITC/propidium iodide staining based flow cytometry (reference value: 0.03%). The format is functional.
The nature of test [5]: Selectivity index, ratio of IC50 for human BJ cells to IC50 for human A549 cells. The format is functional. A digest of the protocol:
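MTT assay in normal cells and A549: seeding at 5 × 10³ cells/well for 24 h, 48 h compound exposure, then 5 mg/mL MTT for 4 h, DMSO solubilisation and absorbance at 570 nm. IC50 values came from dose–response curves of at least three independent experiments. Selectivity ratio = IC50 in normal cells / IC50 in A549.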

Test [6] deals with A549. Description: Induction of mitochondrial membrane disruption in human A549 cells assessed as cells with mitochondrial membrane potential loss at 2 nM after 48 hrs by JC1 staining based flow cytometry (reference value: 0.82%). The format is functional.
Test [7] relates to A549. Description: Induction of mitochondrial membrane disruption in human A549 cells assessed as cells with intact mitochondrial membrane at 8 nM after 48 hrs by JC1 staining based flow cytometry (reference value: 99.13%). Format: functional.
Test [8] concerns A549. Description: Induction of apoptosis in human A549 cells assessed as live cells at 2 nM after 48 hrs by Annexin V-FITC/propidium iodide staining based flow cytometry (reference value: 98.49%). The format is functional.
Test [9] concerns A549. Description: Induction of apoptosis in human A549 cells assessed as necrotic cells at 4 nM after 48 hrs by Annexin V-FITC/propidium iodide staining based flow cytometry relative to control. Format: functional.

pIC50: −log10 of the molar value.

For the compound `C[Se]c1ccc(N(C)c2nc(C)nc3ccccc23)cc1`, the Activity with A549 [1] is reported as 42.83%; in the test with A549 [2], 2.28%; in the test on A549 [3] it was 64.86%; in the test with A549 [4], 20.5%; in the test with A549 [6] it was 15.85%; in the test with A549 [7], 36.52%. The results for the Activity in the test on A549 [8] and with A549 [9] were 49.81% and 6.8%, respectively. This compound showed a pIC50 with MDA-MB-231 of 8.40. In [5], the “Ratio IC50” value came to 9.5.
